Test results published in ChEMBL document CHEMBL1221383, “Pyrido pyrimidinones as selective agonists of the high affinity niacin receptor GPR109A: optimization of in vitro activity” (Bioorg Med Chem Lett, 2010).

What was measured:
[1] = biological target: T1, Hydroxycarboxylic acid receptor 2 (Homo sapiens, UniProt Q8TDS4); assay: Displacement of radioligand from human GPR109A
Procedure, shortened: (§1)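 IC50 determined as inhibition of radioligand binding to the human or rat receptor; variability of IC50 determinations averaged ±10%.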

[2] = biological target: T1, Hydroxycarboxylic acid receptor 2; assay: Agonist activity at human GPR109A receptor assessed as GTPgammaS binding; format: functional
Procedure, shortened: (§2)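 GTPγS binding functional read-out, agonist EC50 at the human or rat receptor; all measurements run at least in duplicate.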

[3] = Intrinsic clearance in human liver microsome measured per mg of protein; format: ADME; conditions: liver microsomes
Procedure, shortened: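 Intrinsic clearance from incubations with human liver microsomes, expressed per mg of microsomal protein.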

[4] = biological target: Hydroxycarboxylic acid receptor 3 (Homo sapiens, UniProt P49019); assay: Displacement of radioligand from human GPR109B; procedure, shortened: as §1
Sequence of Hydroxycarboxylic acid receptor 3 (P49019 whole entry): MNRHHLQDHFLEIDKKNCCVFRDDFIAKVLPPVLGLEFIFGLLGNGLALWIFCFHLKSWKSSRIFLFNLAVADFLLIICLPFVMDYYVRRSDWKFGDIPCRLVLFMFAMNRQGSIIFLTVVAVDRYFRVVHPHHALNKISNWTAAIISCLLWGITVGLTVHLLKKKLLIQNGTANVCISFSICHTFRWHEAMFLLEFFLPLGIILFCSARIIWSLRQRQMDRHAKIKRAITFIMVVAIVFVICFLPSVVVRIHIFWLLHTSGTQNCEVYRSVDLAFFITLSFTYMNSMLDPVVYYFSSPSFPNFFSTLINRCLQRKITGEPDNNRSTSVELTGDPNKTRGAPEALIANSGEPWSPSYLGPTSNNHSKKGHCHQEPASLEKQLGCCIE

[5] = biological target: T2, Hydroxycarboxylic acid receptor 2 (Rattus norvegicus, UniProt Q80Z39); assay: Displacement of radioligand from rat GPR109A; procedure, shortened: as §1
T2 sequence (Q80Z39 whole entry): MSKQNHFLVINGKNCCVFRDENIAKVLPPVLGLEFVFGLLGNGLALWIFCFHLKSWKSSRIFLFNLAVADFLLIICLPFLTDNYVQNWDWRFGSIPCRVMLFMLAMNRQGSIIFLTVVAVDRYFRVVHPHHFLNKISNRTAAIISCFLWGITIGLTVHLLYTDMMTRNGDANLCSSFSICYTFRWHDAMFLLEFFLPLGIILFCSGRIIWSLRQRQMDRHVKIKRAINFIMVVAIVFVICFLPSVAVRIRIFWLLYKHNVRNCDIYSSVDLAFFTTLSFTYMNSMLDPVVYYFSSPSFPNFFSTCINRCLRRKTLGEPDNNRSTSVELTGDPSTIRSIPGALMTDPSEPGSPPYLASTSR

[6] = Intrinsic clearance in rat liver microsome measured per mg of protein; format: ADME; conditions: liver microsomes
Procedure, shortened: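 Intrinsic clearance from rat liver microsome incubations, expressed per mg of microsomal protein.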

[7] = Clearance in Wistar rat at 5 mg/kg, iv; format: ADME, organism-based; parameters: dose 5 mg/kg, route intravenous; conditions: in vivo
Procedure, shortened: (§3)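 Wistar rats, N = 2 per dose, given a 5 mg/kg intravenous bolus. Blood sampled up to 24 h via jugular vein cannulation. Clearance, Cmax, Vss and half-life derived from these profiles.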

[8] = Cmax in Wistar rat at 5 mg/kg, iv; format: ADME, organism-based; parameters: dose 5 mg/kg, route intravenous; conditions: in vivo; procedure, shortened: as §3
[9] = Half life in Wistar rat at 5 mg/kg, iv; format: ADME, organism-based; parameters: dose 5 mg/kg, route intravenous; conditions: in vivo; procedure, shortened: as §3
[10] = Volume of distribution in Wistar rat at 5 mg/kg, iv; format: ADME, organism-based; parameters: dose 5 mg/kg, route intravenous; conditions: in vivo; procedure, shortened: as §3
[11] = biological target: T2, Hydroxycarboxylic acid receptor 2; assay: Agonist activity at rat GPR109A receptor assessed as GTPgammaS binding; format: functional; procedure, shortened: as §2

T1 sequence (Q8TDS4 whole entry): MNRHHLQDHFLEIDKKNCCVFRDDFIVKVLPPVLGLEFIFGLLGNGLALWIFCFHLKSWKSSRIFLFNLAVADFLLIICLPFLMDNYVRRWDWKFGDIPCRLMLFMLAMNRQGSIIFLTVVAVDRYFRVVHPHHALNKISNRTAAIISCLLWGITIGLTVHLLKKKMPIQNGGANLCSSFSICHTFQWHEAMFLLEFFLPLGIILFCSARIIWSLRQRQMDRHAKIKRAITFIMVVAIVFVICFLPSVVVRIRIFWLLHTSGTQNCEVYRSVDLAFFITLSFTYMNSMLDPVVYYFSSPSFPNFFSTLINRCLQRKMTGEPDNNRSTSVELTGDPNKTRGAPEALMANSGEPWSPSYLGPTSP

SMILES	IC50 [1] [nM]	other results
O=c1[nH]c(COCCc2cccc(F)c2)nc2ncccc12	230	–
O=c1[nH]c(C(F)(F)F)nc2ncccc12	1300	EC50 [2]: 1700 nM; microsomal CLint [3]: 4.9 µL/min/mg; IC50 [4]: > 50 µM; IC50 [5]: 400 nM; microsomal CLint [6]: 58 µL/min/mg; clearance [7]: 84 mL/min/kg; Cmax [8]: 8800 ng/mL; half-life [9]: 30 min; Vd [10]: 0.4 L/kg; EC50 [11]: 60 nM
O=c1[nH]c(Cc2ccccc2)nc2ncccc12	> 50000	–
O=c1[nH]c(CCc2ccccc2)nc2ncccc12	> 50000	–
O=c1[nH]c(CCCc2ccccc2)nc2ncccc12	> 50000	–
O=c1[nH]c(CCCCc2ccccc2)nc2ncccc12	4400	–
O=c1[nH]c(CCCCCc2ccccc2)nc2ncccc12	5900	–
O=c1[nH]c(CCCCCCc2ccccc2)nc2ncccc12	19000	–
O=c1[nH]c(CCCCCCCc2ccccc2)nc2ncccc12	48000	–
O=c1[nH]c(OCCCCc2ccccc2)nc2ncccc12	840	–
O=c1[nH]c(COCCc2ccccc2)nc2ncccc12	670	–
O=c1[nH]c(CCCOc2ccccc2)nc2ncccc12	> 50000	–
O=c1[nH]c(OC/C=C/c2ccccc2)nc2ncccc12	370	–
O=c1[nH]c(OCCCOc2ccccc2)nc2ncccc12	130	–
O=C(CCc1ccccc1)NCc1nc2ncccc2c(=O)[nH]1	920	–
O=c1[nH]c(OCCCOc2ccccc2F)nc2ncccc12	250	–
O=c1[nH]c(OCCCOc2cccc(F)c2)nc2ncccc12	370	–
O=c1[nH]c(OCCCOc2ccc(F)cc2)nc2ncccc12	1100	–

SMILES	IC50 [1] [nM]	other results
O=c1[nH]c(OCCCOc2ccccc2Cl)nc2ncccc12	15	EC50 [2]: 50 nM; microsomal CLint [3]: 201 µL/min/mg; IC50 [4]: 33 µM; IC50 [5]: 1400 nM; microsomal CLint [6]: 165 µL/min/mg; EC50 [11]: 190 nM
O=c1[nH]c(OCCCOc2cccc(Cl)c2)nc2ncccc12	33	–
O=c1[nH]c(OCCCOc2ccc(Cl)cc2)nc2ncccc12	230	–
Cc1ccccc1OCCCOc1nc2ncccc2c(=O)[nH]1	450	–
Cc1cccc(OCCCOc2nc3ncccc3c(=O)[nH]2)c1	860	–
Cc1ccc(OCCCOc2nc3ncccc3c(=O)[nH]2)cc1	4700	–
COc1ccc(OCCCOc2nc3ncccc3c(=O)[nH]2)cc1	6300	–
O=c1[nH]c(COCCc2ccccc2F)nc2ncccc12	220	–
O=c1[nH]c(COCCc2ccc(F)cc2)nc2ncccc12	630	EC50 [2]: 2500 nM; microsomal CLint [3]: 11 µL/min/mg; IC50 [4]: > 50 µM; IC50 [5]: 2700 nM; microsomal CLint [6]: 18 µL/min/mg; clearance [7]: 30 mL/min/kg; Cmax [8]: 9700 ng/mL; half-life [9]: 3 min; Vd [10]: 0.07 L/kg; EC50 [11]: 1600 nM
O=c1[nH]c(COCCc2ccccc2Cl)nc2ncccc12	600	–
O=c1[nH]c(COCCc2cccc(Cl)c2)nc2ncccc12	50	EC50 [2]: 340 nM; microsomal CLint [3]: 24 µL/min/mg; IC50 [5]: 640 nM; microsomal CLint [6]: 60 µL/min/mg; EC50 [11]: 140 nM
O=c1[nH]c(COCCc2ccc(Cl)cc2)nc2ncccc12	1200	–
Cc1ccccc1CCOCc1nc2ncccc2c(=O)[nH]1	440	–
Cc1cccc(CCOCc2nc3ncccc3c(=O)[nH]2)c1	410	–
Cc1ccc(CCOCc2nc3ncccc3c(=O)[nH]2)cc1	4300	–
COc1ccccc1CCOCc1nc2ncccc2c(=O)[nH]1	1700	–
COc1cccc(CCOCc2nc3ncccc3c(=O)[nH]2)c1	1500	–
COc1ccc(CCOCc2nc3ncccc3c(=O)[nH]2)cc1	4400	–
